Experimental findings from ChEMBL document CHEMBL1143361, “Tetracyclic indole inhibitors of hepatitis C virus NS5B-polymerase” (Bioorg Med Chem Lett, 2009) are described below.

SMILES strings stand for the structures. Active and inactive are the calls of the source. The rule behind the calls is not given here. A value given as a limit tells only on which side of the number the result lay.

A short description of data set [1]: Inhibition of HCV NS5B Cdelta21 in presence of heterogenic template RNA. More on the design: species or system Hepacivirus hominis. In outline: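 Purified NS5B enzyme (C-terminal 21-residue deletion) assayed with heterogenic template RNA. IC50 is the mean of at least two experiments.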
The nature of data set [2]: Protein binding in human plasma. In kind it is ADME, cell-free. The note with it: read-out: PPB (converted).
A further data set deals with Hepatitis C virus. Briefly: Antiviral activity against Hepatitis C virus infected in human HUH7 cells by replicon assay. The note with it: Huh-7. In kind it is functional, organism-based, Hepacivirus hominis. In a few lines: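 Subgenomic HCV RNA replicon in HUH-7 cells, adapted from the Bartenschlager procedure, run in 10% fetal calf serum unless otherwise stated. EC50 is the mean of at least two experiments.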
(A replicon is a self-replicating genome or part of one, used to study replication in cells.)

The nature of data set [3]: Oral bioavailability in rat. Format: ADME, organism-based. The conditions noted are these: in vivo. In a few lines:
(§1)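 Given as HCl or trifluoroacetate salts, intravenously (vehicle 20% DMSO/60% PEG400/20% H2O) and orally (vehicle PEG400); n = 3. AUC reported with the dose in mpk; oral bioavailability and plasma clearance are derived from these dosings.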

Data set [4] in a line: AUC in rat. The note with it: plasma. In kind it is ADME, organism-based. In a few lines: as §1
Data set [5] can be described thus: Metabolic stability in po dosed dog assessed as urinary excretion. Format: ADME, organism-based, Canis lupus familiaris. The conditions noted are these: urine, read-out: Stability.
The nature of data set [6]: Ratio of drug level from liver to plasma in po dosed rat after 6 hrs. Format: ADME, organism-based. In outline: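 Rats dosed orally; compound concentrations in liver and plasma measured 6 h after administration and expressed as a liver/plasma ratio.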
A short description of data set [7]: Plasma clearance in rat. Format: ADME, organism-based. In outline:
as §1

Data set [8] can be described thus: Intrinsic clearance in human liver microsomes in presence of NADPH. Format: ADME, Microsome. In outline: (§2)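 Incubated with liver microsomes (rat, dog, rhesus or human) in the presence of NADPH. Intrinsic clearance is expressed in ml/min/kg.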
(Microsomes from liver hold many membrane-bound enzymes, among them those of drug oxidation.)

The nature of data set [9]: Oral bioavailability in dog. Format: ADME, organism-based, Canis lupus familiaris. The conditions noted are these: in vivo. In a few lines:
as §1

Data set [10] in a line: AUC in rhesus monkey. Format: ADME, organism-based, Macaca mulatta. The conditions noted are these: plasma. In outline: as §1
Data set [11] can be described thus: Fraction unbound in human plasma. Format: ADME, cell-free.
Data set [12] in a line: Intrinsic clearance in rhesus monkey liver microsomes in presence of NADPH. Format: ADME, Macaca mulatta, Microsome. In outline: as §2
Data set [13] in a line: Metabolic stability in po dosed rat assessed as biliary excretion. In kind it is ADME, organism-based. The note with it: bile, read-out: Stability.
The next data set relates to Hepatocyte. Briefly: Metabolic stability in human hepatocytes after 4 hrs by HPLC. In kind it is ADME, cell-based. In a few lines: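 [3H]-labelled compound incubated 4 h with human hepatocytes. Analysis by HPLC with radiochromatographic detection.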
Data set [14] deals with T1, Nuclear receptor subfamily 1 group I member 2 (Homo sapiens, UniProt O75469).
T1 sequence (O75469 whole entry): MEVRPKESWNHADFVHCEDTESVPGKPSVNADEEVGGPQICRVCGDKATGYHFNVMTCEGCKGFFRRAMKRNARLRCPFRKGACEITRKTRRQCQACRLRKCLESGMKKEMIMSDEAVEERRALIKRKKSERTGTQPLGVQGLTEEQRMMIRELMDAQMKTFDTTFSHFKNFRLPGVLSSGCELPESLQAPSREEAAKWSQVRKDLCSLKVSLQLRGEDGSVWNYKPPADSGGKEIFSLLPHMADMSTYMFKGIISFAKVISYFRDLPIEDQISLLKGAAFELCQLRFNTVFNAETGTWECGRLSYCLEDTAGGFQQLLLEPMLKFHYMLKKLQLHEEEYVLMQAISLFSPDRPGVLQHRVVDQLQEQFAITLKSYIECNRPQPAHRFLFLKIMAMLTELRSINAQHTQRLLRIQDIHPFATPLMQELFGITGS
The data set is described as follows: Activity at human PXR at 10 uM by reporter gene assay.

A short description of data set [15]: AUC in dog. Format: ADME, organism-based, Canis lupus familiaris. The note with it: plasma. In a few lines: as §1
A short description of data set [16]: Fraction unbound in dog plasma. In kind it is ADME, cell-free, Canis lupus familiaris.
Data set [17] can be described thus: Intrinsic clearance in rat liver microsomes in presence of NADPH. In kind it is ADME, Microsome. In outline: as §2
A further data set is filed under the species Homo sapiens. The data set is described as follows: Inhibition of human DNA polymerase.
In another data set the target is Cytochrome P450 3A4 (Homo sapiens, UniProt P08684). The data set is described as follows: Inhibition of CYP3A4 in human liver microsomes. In kind it is ADME, Microsome.
A short description of data set [18]: Plasma clearance in rhesus monkey. Format: ADME, organism-based, Macaca mulatta. In a few lines:
as §1

A short description of data set [19]: Fraction unbound in rat plasma. In kind it is ADME, cell-free.
Data set [20] in a line: Intrinsic clearance in dog liver microsomes in presence of NADPH. Format: ADME, Canis lupus familiaris, Microsome. In a few lines: as §2
The next data set relates to Canis familiaris. Briefly: Cardiotoxicity in anesthetized dogs assessed as prolongation of QT interval up to 10 mg/kg. Format: toxicity, organism-based, Canis lupus familiaris. Also on record: dose 10 mg/kg. The note with it: dog, in vivo.
Data set [21] can be described thus: Oral bioavailability in rhesus monkey. Format: ADME, organism-based, Macaca mulatta. The note with it: in vivo. In outline:
as §1

Data set [22] is described as follows: Metabolic stability in po dosed rat assessed as urinary excretion. In kind it is ADME, organism-based. The note with it: urine, read-out: Stability.
Data set [23] can be described thus: Plasma clearance in dog. Format: ADME, organism-based, Canis lupus familiaris. In a few lines: as §1

Cytochrome P450 3A4, sequence (P08684 whole entry): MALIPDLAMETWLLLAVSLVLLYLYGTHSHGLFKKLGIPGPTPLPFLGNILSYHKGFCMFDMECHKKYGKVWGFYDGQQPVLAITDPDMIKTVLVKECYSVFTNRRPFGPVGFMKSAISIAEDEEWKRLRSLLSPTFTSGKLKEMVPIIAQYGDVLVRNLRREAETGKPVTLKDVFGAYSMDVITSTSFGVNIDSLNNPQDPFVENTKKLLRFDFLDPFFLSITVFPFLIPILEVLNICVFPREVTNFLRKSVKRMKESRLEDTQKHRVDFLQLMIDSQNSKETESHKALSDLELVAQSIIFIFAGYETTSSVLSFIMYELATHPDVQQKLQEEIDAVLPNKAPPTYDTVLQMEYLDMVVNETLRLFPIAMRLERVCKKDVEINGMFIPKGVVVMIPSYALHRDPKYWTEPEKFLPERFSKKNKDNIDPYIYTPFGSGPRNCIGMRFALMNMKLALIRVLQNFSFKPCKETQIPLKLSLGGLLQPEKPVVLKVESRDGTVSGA

A word on the IC50: it is the midpoint of a concentration-inhibition curve. For `CN(C)C(=O)Cn1c(-c2ccccc2)c(C2CCCCC2)c2ccc(C(=O)O)cc21`, the IC50 in data set [1] was 430 nM. In addition, the fraction unbound in data set [2] was 0.029.
In general, EC50 refers to the concentration giving half of the maximal effect. Take `CN(C)CC(=O)N1CCn2c(c(C3CCCCC3)c3ccc(C(=O)O)cc32)-c2ccccc2C1`: the IC50 in [1] turned out to be 130 nM. The molecule also yielded an EC50 in the data set on Hepatitis C virus of 220 nM.
As usually defined, the bioavailability is dose-corrected exposure relative to a reference, in per cent. As a reminder, the AUC is concentration integrated over time. In the case of `CCN(CC)C1CCN(C(=O)Cn2c(-c3ccc(Cl)cc3)c(C3CCCCC3)c3ccc(C(=O)O)cc32)CC1`, the bioavailability in data set [3] is 10%. The AUC in [4] turned out to be 0.2 µM·h. Moreover, the IC50 in data set [1] amounted to 48 nM. In addition, a half-maximal response in the data set on Hepatitis C virus (EC50) required 180 nM.
A word on the Kp: it is the ratio of the level in a tissue or fluid to that in plasma or blood. In general, clearance refers to the volume of plasma or blood freed of the substance per unit of time. What is called CLint scaled is the rate of metabolic loss divided by the concentration. As to `CN(C)CCN1CCn2c(c(C3CCCCC3)c3ccc(C(=O)O)cc32)-c2ccccc2C1`, the bioavailability in [3] is 31%; in data set [9], 74%; in [21], 57%. Further, the dose excreted was under 1% in data set [5], 4% in [13] and 1% in data set [22]. In addition, the Kp at 6 h in data set [6] came out at 16. Moreover, the AUC in data set [4] is 4.2 µM·h; in data set [10] it was 2 µM·h; in data set [15] it was 23 µM·h. Moreover, the clearance in data set [7] is 61 mL/min/kg; in data set [18] it was 22 mL/min/kg; in data set [23], 2.5 mL/min/kg. In addition, the intrinsic clearance (CLint scaled) was found to be 5 mL/min/kg in data set [8], 51 mL/min/kg in data set [12], 100 mL/min/kg in [17] and 26 mL/min/kg in data set [20]. Besides, the values for the fraction unbound in data set [11], in data set [16] and in data set [19] were 0.03, 0.03 and 0.07, respectively. In the data set on Hepatocyte, the Stability entry is recorded as “Stable”. The Activity entry in data set [14] was “Not Active”; at Cytochrome P450 3A4, “Not Active”; in the data set on Canis familiaris it was “Non-toxic”. In data set [1], the IC50 stood at 27 nM. Also, the result in the data set filed under Homo sapiens was inactive.
For the molecule `CN(C)CCN1CCn2c(c(C3CCCCC3)c3ccc(C(=O)O)cc32)-c2ccccc21`, in [1], the IC50 came to 28 nM.
`CN(C)CCN1C(=O)Cn2c(c(C3CCCCC3)c3ccc(C(=O)O)cc32)-c2ccccc21`: in [1], the IC50 amounted to 130 nM. This molecule came in with an EC50 with Hepatitis C virus of 410 nM.
For `CN(C)CC1CN(C)c2ccccc2-c2c(C3CCCCC3)c3ccc(C(=O)O)cc3n21` (racemic) the same measures were 1920 nM and 13500 nM.
As to `CN(C)CC(=O)N1CCn2c(c(C3CCCCC3)c3ccc(C(=O)O)cc32)-c2ccc(F)cc2C1`, the bioavailability in [3] was 48%; in data set [9], 83%. Moreover, the Kp at 6 h in [6] worked out at 8. Also, the AUC in [4] was found to be 4 µM·h; in data set [15], 17.6 µM·h. Further, the clearance in data set [7] came to 12 mL/min/kg; in data set [23] it was 3 mL/min/kg. The CLint scaled is 13 mL/min/kg in data set [8], 42 mL/min/kg in [12], 16 mL/min/kg in data set [17] and 8 mL/min/kg in data set [20]. Also, the fraction unbound in data set [11], in [16] and in data set [19] was 0.02 in each case. Further, the IC50 in [1] came out at 60 nM. It took 170 nM to reach a half-maximal effect in the data set with Hepatitis C virus (EC50).
As to `COc1ccc2c(c1)CN(C)CCn1c-2c(C2CCCCC2)c2ccc(C(=O)O)cc21`, the bioavailability in [3] is 83%; in data set [9] it was 67%. Also, the values for the AUC in data set [4] and in data set [15] were 2.9 µM·h and 18.7 µM·h, respectively. The values for the clearance in data set [7] and in data set [23] were 32 mL/min/kg and 2.9 mL/min/kg, respectively. Further, the CLint scaled was 7 mL/min/kg in data set [8], 16 mL/min/kg in data set [12], 43 mL/min/kg in data set [17] and 6 mL/min/kg in [20]. The IC50 in [1] is 55 nM. The molecule also returned an EC50 in the data set on Hepatitis C virus of 290 nM.
With `CN1CCn2c(c(C3CCCCC3)c3ccc(C(=O)O)cc32)-c2ccccc2C1`, the IC50 in data set [1] is 170 nM. For the same molecule, the EC50 in the data set on Hepatitis C virus is 890 nM.
In the same order, the values of `CN(C)CC1Cn2c(c(C3CCCCC3)c3ccc(C(=O)O)cc32)-c2ccccc2CN1C` (racemic) are 35 nM and 140 nM.
For `CN1Cc2ccccc2-c2c(C3CCCCC3)c3ccc(C(=O)O)cc3n2CC1=O`, the IC50 in data set [1] is 80 nM. In data set [2], the fraction unbound was 0.003. The EC50 with Hepatitis C virus came to 18900 nM.
`COc1ccc2c(c1)N(CCN(C)C)CCCn1c-2c(C2CCCCC2)c2ccc(C(=O)O)cc21`: in data set [1], the IC50 was 77 nM. Also, the response in the data set with Hepatitis C virus was half-maximal at 540 nM (EC50).
In the case of `COc1ccc2c(c1)CN(CCN(C)C)CCn1c-2c(C2CCCCC2)c2ccc(C(=O)O)cc21`, the IC50 in [1] came to 35 nM. Besides, in the data set on Hepatitis C virus, the EC50 was 100 nM.
For `CN(C)CCN1Cc2ccccc2-c2c(C3CCCCC3)c3ccc(C(=O)O)cc3n2CCC1=O` the same measures were 860 nM and 1440 nM.
In the same order, the values of `CN(C)CC1Cn2c(c(C3CCCCC3)c3ccc(C(=O)O)cc32)-c2ccccc2N1C` (racemic) are 43 nM and 160 nM.
In the same order, the values of `CN(C)CCN1Cc2ccccc2-c2c(C3CCCCC3)c3ccc(C(=O)O)cc3n2CC1=O` are 110 nM and 260 nM.
